Assay results published in publication PMC7113852 (Antiviral Research, 2018).
Like-named read-outs stand apart in the source and are kept apart here.

Experiments:
[1] = tested on: RVFV (rRVFVΔNSs::Katushka); test: microbe, parasite or virus in culture; format: cell-based, Rift Valley fever virus; conditions: for EC50: Rift Valley fever virus, A549, read-out: EC50 other
in vitro [2] = conditions: human
ZIKV FB-GWUH-2016 strain [3] = test: Viability and death of ZIKV-infected RPE cells; format: cell-based, Zika virus; conditions: for SI (minimal selectivity index, CC50/EC50): ZIKV, RPE cells; for EC50: Zika virus, RPE
ZIKV FB-GWUH-2016 strain [4] = test: ZIKV titer from compound-treated RPE cells, plaque assay on Vero-E6 cells; format: cell-based, Zika virus; conditions: for antiviral activity in repeat experiments: repeated CTG, CTxG and virus titration; for EC50: Zika virus, read-out: EC50 other
Summary of the method: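 Medium for ZIKV infection: DMEM-F12 with 2% FBS, 2 mM L-glutamine, 0.25% sodium bicarbonate and 50 U/ml PenStrep, applied after 24 h growth of ~4 × 10^4 RPE cells/well. Test compound added in seven three-fold dilutions from 30 μM; infection at MOI 1. Media harvested at cytopathic effect (typically 24–72 hpi), serially diluted in PBS, plaque-titrated on Vero-E6 (PFU/ml). EC50 from variable-slope non-linear regression or Hill fit.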

in vitro [5] = conditions: human; remark: listed apart in the source
CHIKV-2SG-NanoLuc [6] = test: microbe, parasite or virus in culture; format: cell-based, Chikungunya virus; conditions: for SI (minimal selectivity index, CC50/EC50): CHIKV, RPE cells; for EC50: Chikungunya virus, RPE
CHIKV-2SG-NanoLuc [7] = test: microbe, parasite or virus in culture; format: cell-based, Chikungunya virus; conditions: for EC50: Chikungunya virus, RPE, read-out: EC50 other
EV1 [8] = test: microbe, parasite or virus in culture; format: cell-based, Echovirus 1
EV1 [9] = test: microbe, parasite or virus in culture; format: cell-based, Echovirus 1; conditions: for EC50: read-out: EC50 other
HIV-1 = HIV-1 infection of TZM-bl cells, firefly luciferase under HIV-1 LTR promoter; format: cell-based, Human immunodeficiency virus 1; conditions: for SI (minimal selectivity index, CC50/EC50) / primary screen hit against HIV-1 / validation of anti-HIV-1 hit: HIV-1, TZM-bl cells; for validation of anti-HIV-1 hit: validation experiment; for EC50: Human immunodeficiency virus 1, TZM-bl, read-out: EC50 other
in vitro [10] = conditions: human; remark: listed apart in the source
RRV-2SG-NanoLuc [11] = test: microbe, parasite or virus in culture; format: cell-based, Ross River virus
RRV-2SG-NanoLuc [12] = test: microbe, parasite or virus in culture; format: cell-based, Ross River virus; remark: listed apart in the source
[13] = Enterovirus B, RPE, read-out: EC50 CTxG

Nc1ncn([C@@H]2O[C@H](CO)[C@@H](O)[C@H]2O)c(=O)n1 [Azacitidine]
SI (minimal selectivity index, CC50/EC50) [1]: >9
screen hit against RVFV [1]: identified
EC50 [1]: 11.4 µM
CC50 (in vitro [2]): > 100 µM

Nc1ncnc2c([C@@H]3N[C@H](CO)[C@@H](O)[C@H]3O)c[nH]c12 [BCX4430]
SI (minimal selectivity index, CC50/EC50) (ZIKV FB-GWUH-2016 strain [3]): >2
EC50 (ZIKV FB-GWUH-2016 strain [3]; read-out: EC50 CTG): 18.5 µM
EC50 (ZIKV FB-GWUH-2016 strain [3]; read-out: EC50 CTxG): 2.96 µM
antiviral activity in repeat experiments (ZIKV FB-GWUH-2016 strain [4]; ZIKV, RPE cells): confirmed antiviral activity
EC50 (ZIKV FB-GWUH-2016 strain [4]): 13.1 µM
CC50 (in vitro [5]; CC50 CTG): > 30 µM
CC50 (in vitro [5]; CC50 CTxG): > 30 µM

CCN(CC)CCCC(C)Nc1ccnc2cc(Cl)ccc12 (stereo not drawn) [Chloroquine]
SI (minimal selectivity index, CC50/EC50) (ZIKV FB-GWUH-2016 strain [3]): >4
EC50 (ZIKV FB-GWUH-2016 strain [3]; read-out: EC50 CTG): 7.25 µM
antiviral activity in repeat experiments (ZIKV FB-GWUH-2016 strain [4]; ZIKV, RPE cells): confirmed antiviral activity
SI (minimal selectivity index, CC50/EC50) (CHIKV-2SG-NanoLuc [6]): >2
EC50 (CHIKV-2SG-NanoLuc [6]; read-out: EC50 CTG): 12.8 µM
EC50 (CHIKV-2SG-NanoLuc [6]; read-out: EC50 CTxG): 9.15 µM
antiviral activity in repeat experiments (CHIKV-2SG-NanoLuc [7]): confirmed antiviral activity
EC50 (CHIKV-2SG-NanoLuc [7]): 16.8 µM
CC50 (in vitro [5]; CC50 CTG): > 30 µM
CC50 (in vitro [5]; CC50 CTxG): > 30 µM

CN[C@H]1C(=O)N[C@@H]2Cc3ccc(cc3)Oc3cc4cc(c3O[C@@H]3O[C@H](C(=O)O)[C@@H](O)[C@H](O)[C@H]3NC(=O)CCCCCCCCC(C)C)Oc3ccc(cc3Cl)[C@@H](O)[C@@H]3NC(=O)[C@H](NC(=O)[C@@H]4NC(=O)[C@@H](NC2=O)c2cc(cc(O)c2Cl)Oc2cc1ccc2O)c1ccc(O)c(c1)-c1c(O[C@H]2O[C@H](CO)[C@@H](O)[C@H](O)[C@@H]2O)cc(O)cc1[C@@H](C(=O)NCCCN(C)C)NC3=O [Dalbavancin]
EC50 (EV1 [8]; read-out: EC50 CTG): 3230 nM
EC50 (EV1 [8]; read-out: EC50 CTxG): 18700 nM
antiviral activity in repeat experiments (EV1 [9]): confirmed antiviral activity
production of infectious virus particles (EV1 [9]): lowered production of infectious virus particles
EC50 (EV1 [9]): 9.72 µM
CC50 (RPE cells): > 30 µM
cytotoxicity (RPE cells): without detectable cytotoxicity

CCCCOc1cc(C(=O)NCCN(CC)CC)c2ccccc2n1 [Dibucaine]
SI (minimal selectivity index, CC50/EC50) (EV1 [8]): >15
EC50 (EV1 [8]; [13]): 2050 nM
antiviral activity in repeat experiments (EV1 [9]): confirmed antiviral activity
EC50 (EV1 [9]; Enterovirus B): 0.96 µM
CC50 (in vitro [5]; CC50 CTG): > 30 µM
CC50 (in vitro [5]; CC50 CTxG): > 30 µM

O=C1[C@H](CC[C@H](O)c2ccc(F)cc2)[C@@H](c2ccc(O)cc2)N1c1ccc(F)cc1 [Ezetimibe]
SI (minimal selectivity index, CC50/EC50) (ZIKV FB-GWUH-2016 strain [3]): >333
EC50 (ZIKV FB-GWUH-2016 strain [3]; read-out: EC50 CTxG): 0.09 µM
production of infectious virus particles (ZIKV FB-GWUH-2016 strain [4]; ZIKV, RPE cells): lowered production of infectious virus particles
antiviral activity in repeat experiments (ZIKV FB-GWUH-2016 strain [4]; ZIKV, RPE cells): confirmed antiviral activity
SI (minimal selectivity index, CC50/EC50) (HIV-1): >2
primary screen hit against HIV-1 (HIV-1): anti-HIV-1 agents
validation of anti-HIV-1 hit (HIV-1): confirmed
EC50 (HIV-1): 13.2 µM
screen hit against RVFV [1]: identified
cytotoxicity (RPE cells): without detectable cytotoxicity
CC50 (in vitro [5]; CC50 CTG): > 30 µM
CC50 (in vitro [5]; CC50 CTxG): > 30 µM
CC50 (in vitro [10]): > 30 µM

CNCCC(Oc1ccc(C(F)(F)F)cc1)c1ccccc1 (stereo not drawn) [Fluoxatine]
CC50 (in vitro [5]; CC50 CTG): 4.02 µM
CC50 (in vitro [5]; CC50 CTxG): 7.33 µM

CCN(CCO)CCCC(C)Nc1ccnc2cc(Cl)ccc12 (stereo not drawn) [Hydroxychloroquine]
SI (minimal selectivity index, CC50/EC50) (ZIKV FB-GWUH-2016 strain [3]): >1
EC50 (ZIKV FB-GWUH-2016 strain [3]; read-out: EC50 CTG): 23 µM
EC50 (ZIKV FB-GWUH-2016 strain [3]; read-out: EC50 CTxG): 0.06 µM
antiviral activity in repeat experiments (ZIKV FB-GWUH-2016 strain [4]; ZIKV, RPE cells): confirmed antiviral activity
CC50 (in vitro [5]; CC50 CTG): > 30 µM
CC50 (in vitro [5]; CC50 CTxG): > 30 µM

Cc1cccc(C)c1OCC(=O)N[C@@H](Cc1ccccc1)[C@@H](O)C[C@H](Cc1ccccc1)NC(=O)[C@H](C(C)C)N1CCCNC1=O [Lopinavir]
SI (minimal selectivity index, CC50/EC50) (ZIKV FB-GWUH-2016 strain [3]): >1
EC50 (ZIKV FB-GWUH-2016 strain [3]; read-out: EC50 CTG): 12 µM
antiviral activity in repeat experiments (ZIKV FB-GWUH-2016 strain [4]; ZIKV, RPE cells): confirmed antiviral activity
EC50 (ZIKV FB-GWUH-2016 strain [4]): 24.1 µM
CC50 (in vitro [5]; CC50 CTG): > 30 µM
CC50 (in vitro [5]; CC50 CTxG): > 30 µM

CN(C)c1ccc(O)c2c1C[C@H]1C[C@H]3[C@H](N(C)C)C(O)=C(C(N)=O)C(=O)[C@@]3(O)C(O)=C1C2=O [Minocycline]
primary screen hit against HIV-1 (HIV-1): anti-HIV-1 agents
validation of anti-HIV-1 hit (HIV-1): confirmed
EC50 (HIV-1): 6.84 µM
SI (minimal selectivity index, CC50/EC50) [1]: >11
screen hit against RVFV [1]: identified
EC50 [1]: 9.52 µM

COc1c(C)c2c(c(O)c1C/C=C(\C)CCC(=O)O)C(=O)OC2 [Mycophenolic acid]
SI (minimal selectivity index, CC50/EC50) (CHIKV-2SG-NanoLuc [6]): >333
EC50 (CHIKV-2SG-NanoLuc [6]; read-out: EC50 CTxG): 0.08 µM
antiviral activity in repeat experiments (CHIKV-2SG-NanoLuc [7]): confirmed antiviral activity
EC50 (CHIKV-2SG-NanoLuc [7]): 0.09 µM
SI (minimal selectivity index, CC50/EC50) (RRV-2SG-NanoLuc [11]): >9
EC50 (RRV-2SG-NanoLuc [11]; Ross River virus, RPE, read-out: EC50 CTG): 3.19 µM
antiviral activity in repeat experiments (RRV-2SG-NanoLuc [12]): confirmed antiviral activity
EC50 (RRV-2SG-NanoLuc [12]; Ross River virus, RPE, read-out: EC50 other): 860 nM
CC50 (in vitro [5]; CC50 CTG): > 30 µM
CC50 (in vitro [5]; CC50 CTxG): > 30 µM

CN[C@H](CC(C)C)C(=O)N[C@H]1C(=O)N[C@@H](CC(N)=O)C(=O)N[C@H]2C(=O)N[C@H]3C(=O)N[C@H](C(=O)N[C@H](C(=O)O)c4cc(O)cc(O)c4-c4cc3ccc4O)[C@H](O[C@H]3C[C@](C)(N)[C@@H](O)[C@H](C)O3)c3ccc(c(Cl)c3)Oc3cc2cc(c3O[C@@H]2O[C@H](CO)[C@@H](O)[C@H](O)[C@H]2O[C@H]2C[C@](C)(NCc3ccc(-c4ccc(Cl)cc4)cc3)[C@@H](O)[C@H](C)O2)Oc2ccc(cc2Cl)[C@H]1O [Oritavancin]
screen hit against RVFV [1]: identified
EC50 [1]: 4.49 µM
CC50 (in vitro [2]): 75.8 µM

Cc1ccc2c(c1)c1c3n2CCNC3CCC1 (stereo not drawn) [Pirlindole]
SI (minimal selectivity index, CC50/EC50) (EV1 [8]): 11
EC50 (EV1 [8]; [13]): 2710 nM
antiviral activity in repeat experiments (EV1 [9]): confirmed antiviral activity
EC50 (EV1 [9]; Enterovirus B): 8.92 µM
CC50 (in vitro [5]; CC50 CTG): 28.5 µM
CC50 (in vitro [5]; CC50 CTxG): > 30 µM

CO[C@H]1C[C@@H]2CC[C@@H](C)[C@@](O)(O2)C(=O)C(=O)N2CCCC[C@H]2C(=O)O[C@H]([C@H](C)C[C@@H]2CC[C@@H](O)[C@H](OC)C2)CC(=O)[C@H](C)/C=C(\C)[C@@H](O)[C@@H](OC)C(=O)[C@H](C)C[C@H](C)/C=C/C=C/C=C/1C [Rapamycin]
SI (minimal selectivity index, CC50/EC50) (HIV-1): >1
primary screen hit against HIV-1 (HIV-1): anti-HIV-1 agents
validation of anti-HIV-1 hit (HIV-1): confirmed
EC50 (HIV-1): 18.9 µM
CC50 (in vitro [10]): > 30 µM

CC(C)c1nc(CN(C)C(=O)N[C@H](C(=O)N[C@@H](Cc2ccccc2)C[C@H](O)[C@H](Cc2ccccc2)NC(=O)OCc2cncs2)C(C)C)cs1 [Ritonavir]
screen hit against RVFV [1]: identified
EC50 [1]: 26.8 µM

C[C@H]1c2cccc(O)c2C(=O)C2=C(O)[C@]3(O)C(=O)C(C(N)=O)=C(O)[C@@H](N(C)C)[C@@H]3[C@@H](O)[C@@H]21 [doxycycline]
screen hit against RVFV [1]: identified

COc1cc2ncnc(Nc3ccc(F)c(Cl)c3)c2cc1OCCCN1CCOCC1 [gefitinib]
screen hit against RVFV [1]: identified

CC[C@@]1(O)C(=O)OCc2c1cc1n(c2=O)Cc2cc3c(CN(C)C)c(O)ccc3nc2-1 [topotecan]
screen hit against RVFV [1]: identified
